Results pooled from the literature.
Compare with care: the assays were run in different laboratories.
Target: Homeodomain-interacting protein kinase 1 (HIPK1, Homo sapiens, UniProt Q86Z02)

Structure (SMILES) | test | conditions | remaining binding
CN(C)c1nccc(-c2cnn3ncccc23)n1 | binding | 1 µM | 55%
FC(F)(F)c1ccc2c(c1)nc(-c1cccnc1)n2C1CC1 | cell-free assay, competition with immobilised ligand | 1 µM | 100%
O=C(c1ccc(Nc2ncc(Cl)c(-c3ccc(Cl)s3)n2)cc1)N1CCC(N2CCCC2)CC1 | binding, competition with immobilised ligand | 1 µM | 1.3%
CN(C)c1ncc(F)c(-c2cnn3ncccc23)n1 | binding | 1 µM | 75%
FC(F)(F)Oc1cccc(-c2cnc3ccc(-c4ccncc4)nn23)c1 | cell-free assay, competition with immobilised ligand | 5 µM | 0.15%
O=C(NCCCN1CCOCC1)c1ccc(Nc2nccc(-c3cc4ccccc4s3)n2)cc1 | binding, competition with immobilised ligand | 1 µM | 36%
COc1cc(-c2cn(C3CCc4ccccc4N(CC(F)(F)F)C3=O)nn2)ccc1-n1ccc(C)n1 (stereo not drawn) | cell-free assay, competition with immobilised ligand | 1 µM | 96%
N[C@H]1CCN(c2nccc(-c3cnn4ncccc34)n2)C1 | binding | 1 µM | 54%
COc1ncc2cc3ccccc3nc2c1C#N | cell-free assay, competition with immobilised ligand | 5 µM | 81%
Nc1ncc2c(n1)-c1c([nH]c3ccc(C#CC4CC4)cc13)CCCC2 | binding, competition with immobilised ligand | 1 µM | 87%
CS(=O)(=O)NCC[C@H](NC(=O)c1cncc2c1cnn2-c1ccc(F)cc1)c1ccnc(S(C)(=O)=O)c1 | cell-free assay, competition with immobilised ligand | 1 µM | 100%
c1cncc(-c2cccc(Nc3nccc(NC4CCCCC4)n3)c2)c1 | binding, competition with immobilised ligand | 10 µM | 56%
O=C(NS(=O)(=O)c1ccc(NCC2CCOCC2)c([N+](=O)[O-])c1)c1ccc(N2CCN(Cc3ccc(C(F)(F)F)cc3-c3ccc(Cl)cc3)CC2)cc1Oc1cnc2[nH]ccc2c1 | cell-free assay, competition with immobilised ligand | 1 µM | 84%
Cc1cnc(Nc2ccc(C(=O)N3CCC(N4CCCC4)CC3)cc2)nc1-c1cc2ccccc2s1 | binding, competition with immobilised ligand | 1 µM | 2.2%
CN(C)c1nccc(-c2cnc3ncccn23)n1 | binding | 1 µM | 44%
O=C(NCC1CCOCC1)c1n[nH]cc1NC(=O)c1c(F)cccc1F | binding, competition with immobilised ligand | 1 µM | 69%
O=C(O)c1cc(-c2ccc(C3CCNCC3)cc2)c2ccc(-c3ccc(C(F)(F)F)cc3)cc2c1 | cell-free assay, competition with immobilised ligand | 1 µM | 97%
C[C@H]1CCN(c2nccc(-c3cnn4ncccc34)n2)C1 | binding | 1 µM | 40%
CC(=O)C1=C(C)N(c2cccc(C(F)(F)F)c2)C(=O)N[C@@H]1c1ccc(C#N)nc1 | cell-free assay, competition with immobilised ligand | 1 µM | 72.6%
Cc1cnn2ncc(-c3ccnc(N(C)C)n3)c2c1 | binding | 1 µM | 39%
COc1cnc(Nc2cccc(S(N)(=O)=O)c2)nc1N1CCN(c2ccccc2)CC1 | binding, competition with immobilised ligand | 1 µM | 98%
